An excerpt weighted towards active compounds, which were near 5.5% of everything screened.
STAT1 act: activators of IFN-gamma induced STAT1 signaling | NIH 3T3 STAT1-luciferase reporter, luminescence; 100% = IFN-gamma alone, no compound | activation (% of control), % at 5.5 µM | actives 2.6% (n = 200,000);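 active = activation above the screen-wide mean activation plus 3 SD, cut at about 130% in these data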;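 note: raw ratio to IFN-gamma control signal so 100% means no change and 0% no light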
STAT3 act: increases IL-6 driven STAT3 reporter signal; actives 0.91% (n = 190,000); activation (% of control), % at 5.6 µM; U3A cells, IL-6 STAT3-luciferase reporter, luminescence; 100% = signal with IL-6 EC80 alone; AID 871;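 active = activation above the screen-wide mean of compound activation plus 3 SD, cut at about 130% in these data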;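 note: 0% = background luminescence of wells with medium and substrate only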
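Material: STAT3-luciferase reporter U3A cells; Probe or stimulus: IL-6 (33 ng/mL); Incubation: compound pre-incubation 1 h before IL-6, then 6 h stimulation at 37 °C; Technique: luminescence from STAT3-driven luciferase reporter; Evaluation: % activation versus median of IL-6-stimulated wells; Controls: IL-6-only high control.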
STAT3 inh: reduces IL-6 driven STAT3 reporter signal. U3A cells, IL-6 STAT3-luciferase reporter, luminescence; host cell line lacks STAT1. inhibition, % at 5.5 µM. AID 862. actives 0.89% (n = 190,000);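 active = inhibition above the mean inhibition across all screened compounds plus 3 SD, cut at about 44% in these data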;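 note: 0% = DMSO only wells and 100% = 100 µM nifuroxazide control wells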
HSV replic up: increases HSV replication in cells | HSV replication augmentation in cells, fold increase | maximum fold increase | actives 0.005% (n = 220,000); in the data active = maximum fold increase above about 1.5; tested in PC3 cells
STAT1 inh: inhibitors of IFN-gamma induced STAT1 signaling; NIH 3T3 STAT1-luciferase reporter, luminescence; inhibition, % at 5.5 µM; actives 0.35% (n = 200,000); AID 920;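 active = inhibition above a set limit, the mean inhibition across all tested compounds plus 3 SD, cut at about 34% in these data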;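 note: 0% = IFN-gamma with DMSO and 100% = IFN-gamma with 300 µM nifuroxazide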
KCC2 mod: modulators of human KCC2 chloride dependent transport; KCC2 cells, thallium flux FluoZin-2 fluorescence; actives 2.2% (n = 190,000); B-score of Tl+ flux slope (higher = more flux/activation; lower = inhibition) at 10 µM; AID 1456; Q9H2X9;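 active = thallium flux slope and its plate-corrected score both differing from the plate sample mean at a set confidence after two filtering rounds, in either direction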;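 note: slope of fluorescence scaled to starting intensity during 10 to 20 s after thallium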
* = called active by the depositor; i = inactive; nt = not tested or not shown.

SMILES | STAT1 act | STAT3 act | STAT3 inh | HSV replic up | STAT1 inh | KCC2 mod
Cc1cccc(-n2ncc3c(NCc4cccs4)ncnc32)c1 | 131* | 102 | 2 | i | -34 | -0.61
O=C(N/N=C/C(Br)=C/c1ccccc1)c1cccs1 | 148* | 90 | 15 | i | -55 | 0.68
COc1ccc(/C(N)=N/OC(=O)c2cccc([N+](=O)[O-])c2)cc1OC | 100 | 88 | 15 | i | -1 | 0.32
CCOc1cc(O)c(-c2[nH]ncc2-c2nc(C)cs2)cc1CC | nt | nt | nt | i | nt | -0.018
NC(=O)NCCC1=CCCCC1 | 98 | 98 | 3 | nt | 2 | -0.47
CCn1c(/C=C/c2ccccc2)nc2ccccc21 | 133* | 86 | 21 | i | -37 | nt
O=C(NC(=S)Nc1ccc(N2CCCCC2)c(Cl)c1)c1cccs1 | 108 | 96 | 14 | i | -8 | 32*
COc1ccc(OC)c(/C=N/NC(=O)Cc2nc3ccccc3[nH]2)c1 | 94 | 107 | -12 | i | 7 | -0.92
Cn1c(SCC(=O)c2cc3ccccc3o2)nnc1-c1ccccc1 | 104 | 108 | -4 | i | -4 | -7.2*
CCc1cccc(NC(=O)Nc2cccs2)c1 | 133* | 103 | 1 | i | -36 | -0.63
CCOC(=O)N1CCN(Cc2nc(N)nc(Nc3ccc(OC)cc3)n2)CC1 | 102 | 103 | 0 | i | -2 | nt
Nc1ccc(C(=O)OCC(=O)N2CCN(C(=O)c3ccco3)CC2)cc1[N+](=O)[O-] | 90 | 99 | 2 | i | 11 | 0.02
CC(C)=CCN1CCN(Cc2cccnc2)CC1CCO (stereo unspecified) | 99 | 101 | 2 | i | -1 | 0.036
CC(C)(C)n1ncc2c(=O)n(CC(=O)c3ccccc3)cnc21 | 150* | 116 | -18 | i | -55 | 0.52
CCC(CC)c1nnc(NC(=O)Oc2ccccc2)s1 | 100 | 98 | 6 | i | 0 | 0.11
N#Cc1c(NC(=O)C2CCCO2)sc2c1CCCCCC2 (stereo unspecified) | 107 | 110 | -6 | i | -8 | -1.9
Cc1ccccc1C(=O)N/N=C/c1ccsc1C | 133* | 111 | -8 | nt | -37 | 0.42
S=C(Nc1ccc(Cl)cc1Cl)Nc1ccccc1Oc1ccccc1 | 98 | 98 | 12 | i | 2 | 25*
O=C(N/N=C/c1ccccc1[N+](=O)[O-])c1cccs1 | nt | nt | nt | i | nt | 0.02
CC(=O)Nc1ccc2nc(NC(=O)C(Cl)(Cl)Cl)sc2c1 | 115 | 107 | -2 | i | -19 | -0.35
Cc1[nH]nc2c1/C(=N/O)CC(c1ccccc1)C2 (stereo unspecified) | 103 | 99 | 4 | i | -3 | -1.1
Cc1ccc(C2=NN(S(C)(=O)=O)C(c3cccs3)C2)cc1 (stereo unspecified) | 129* | 117 | -18 | i | -32 | -0.26
c1coc(-c2nnc(NC3=NCCC3)o2)c1 | 129* | 110 | -8 | i | -32 | -0.6
N#Cc1nc(Cc2cccc3ccccc23)oc1N1CCN(c2ccccc2)CC1 | 102 | 103 | 3 | i | -3 | nt
CCOc1cc(CNCc2ccncc2)cc(Cl)c1OC | 96 | 92 | 13 | nt | 5 | -0.22
SMILES | STAT1 act | STAT3 act | STAT3 inh | HSV replic up | STAT1 inh | KCC2 mod
Cc1ccc(-n2c(=S)[nH]c3sc4c(c3c2=O)CCc2ccccc2-4)cc1 | 105 | 104 | -5 | i | -5 | 9.1*
Cc1ccccc1C(=O)Oc1cccc(Nc2ncnc3ccccc23)c1 | 78 | 43 | 67* | i | 24 | -1.9
CCCOc1cccc(C(=O)NC(=S)Nc2cccc(C(F)(F)F)c2)c1 | 97 | 104 | 3 | nt | 3 | 11*
COc1cc(NC(=O)c2ccccc2Cl)ccc1NC(=O)c1ccco1 | 146* | 85 | 21 | i | -51 | -0.77
CCN=C1NN=C(c2cc(C)n(Cc3ccco3)c2C)CS1 | 60 | 34 | 82* | i | 45* | 0.081
Cc1cccc(NC(=O)Cn2c(O)c(N=NC(N)=S)c3ccccc32)c1 | nt | nt | nt | i | nt | 0.39
COc1ccccc1NC(=O)CSc1nc2ccccc2cc1Cc1ccccc1 | 98 | 94 | 14 | nt | 2 | 0.03
COc1cc(C(=O)c2c(C)c(CCC#N)n3ccccc23)cc(OC)c1OC | 80 | 89 | 20 | i | 20 | -0.66
Cc1cc(Cl)ccc1NC(=O)CCC(=O)N/N=C/c1cc([N+](=O)[O-])ccc1O | 92 | 92 | 12 | i | 8 | -1.2
Cc1ccnc(SCC(=O)c2ccc(Br)cc2)c1C#N | 146* | 109 | -1 | i | -51 | 1.6
Cc1ccc(NC(=O)c2cc(C)on2)cc1 | 130* | 71 | 37 | i | -32 | 0.62
Cc1cc2nc(CCN(C(=S)NCC(C)C)C3CCCC3)[nH]c2cc1C | 92 | 96 | 9 | i | 8 | -5.6*
Cc1ccc(S(=O)(=O)c2c(COC(=O)c3ccccc3Cl)c(-c3ccccc3)nn2C)cc1 | 97 | 108 | -5 | i | 3 | 0.21
CN(C)c1oc(-c2cccs2)nc1C#N | 102 | 88 | 16 | nt | -2 | 0.65
FC(F)(F)c1nnc2c(Sc3ccccc3)nc3ccccc3n12 | 100 | 83 | 26 | i | 0 | 0.041
COc1ccc(C(CC(=O)Nc2cc([N+](=O)[O-])ccc2OC)c2ccccc2)cc1 (stereo unspecified) | 96 | 89 | 8 | i | 4 | -0.88
COc1cccc(-c2nnc(Nc3nc4c(F)cccc4s3)o2)c1 | 104 | 108 | -6 | i | -4 | 39*
CC(=O)Nc1ccc(S(=O)(=O)NCC(=O)OCC(=O)N2CCCc3ccccc32)cc1 | 101 | 105 | 4 | i | -2 | -0.47
Cc1ccc(NC(=O)C(=O)NCCN2CCN(S(C)(=O)=O)CC2)cc1C | 96 | 96 | 8 | i | 3 | -0.84
COc1ccc2sc(/C=C/c3ccccc3O)[n+](C)c2c1 | 121 | 94 | 8 | i | -24 | 0.12
c1ccc(-c2csc3ncnc(NCC4COc5ccccc5O4)c23)cc1 (stereo unspecified) | 64 | 31 | 84* | i | 38* | 1.1
O=C(Nc1ccc(Cl)cc1)NC1CCCCC1 | 138* | 115 | -15 | i | -43 | 0.66
C=CCN=C(NC#N)SCc1ccccc1 | 105 | 101 | 1 | i | -6 | -0.38
CC(=O)Oc1ccc(/C=C2/CCc3ccccc3C2=O)cc1 | nt | nt | nt | i | nt | -2.1
O=C(Nc1cccc(O)c1)c1cc(-c2ccco2)on1 | 98 | 92 | 14 | i | 2 | -0.38
COc1ccc(NC(=S)N(Cc2cccnc2)Cc2cc3cc(OC)c(OC)cc3[nH]c2=O)cc1 | 94 | 100 | 6 | i | 4 | nt
O=C(c1ccc(Cl)cc1)c1cn[nH]c1-c1ccccc1O | 102 | 101 | 5 | i | -2 | -3.5
Clc1ccccc1Cn1nnc(-c2ccccc2)n1 | 141* | 109 | -2 | i | -46 | -0.011
CCNCCNC(=O)c1c(O)c2ccccc2n(CC)c1=O | 91 | 96 | 11 | i | 10 | nt
